Assay results published in ChEMBL document CHEMBL3525906, “A comprehensive assessment of repaglinide metabolic pathways: impact of choice of in vitro system and relative enzyme contribution to in vitro clearance” (Drug Metab Dispos, 2012).
Blank lines part the entries; values can stand above or below the molecule they belong to.

Experiments:
[1] = Retention time of the compound by LC-MS/MS method; type: physicochemical
[2] = Ratio of human recombinant CYP2C8-mediated unbound intrinsic clearance to human recombinant CYP3A5-mediated unbound intrinsic clearance; type: ADME; conditions: recombinant enzyme
[3] = Ratio of human recombinant CYP2C8-mediated unbound intrinsic clearance to human recombinant CYP3A4-mediated unbound intrinsic clearance; type: ADME; conditions: recombinant enzyme
[4] = species: Homo sapiens; assay: Unbound intrinsic clearance in human hepatic S9 fraction assessed as ketoconazole-mediated inhibition of 3'-hydroxy repaglinide intrinsic clearance at 0.5 to 150 uM by LC-MS/MS method
[5] = molecular target: T1, Cytochrome P450 2C8 (Homo sapiens, UniProt P10632); assay: Drug metabolism assessed as human recombinant CYP2C8-mediated metabolite formation at 0.5 to 150 uM by LC-MS/MS method; type: ADME; conditions: recombinant enzyme
T1 sequence (P10632 whole entry): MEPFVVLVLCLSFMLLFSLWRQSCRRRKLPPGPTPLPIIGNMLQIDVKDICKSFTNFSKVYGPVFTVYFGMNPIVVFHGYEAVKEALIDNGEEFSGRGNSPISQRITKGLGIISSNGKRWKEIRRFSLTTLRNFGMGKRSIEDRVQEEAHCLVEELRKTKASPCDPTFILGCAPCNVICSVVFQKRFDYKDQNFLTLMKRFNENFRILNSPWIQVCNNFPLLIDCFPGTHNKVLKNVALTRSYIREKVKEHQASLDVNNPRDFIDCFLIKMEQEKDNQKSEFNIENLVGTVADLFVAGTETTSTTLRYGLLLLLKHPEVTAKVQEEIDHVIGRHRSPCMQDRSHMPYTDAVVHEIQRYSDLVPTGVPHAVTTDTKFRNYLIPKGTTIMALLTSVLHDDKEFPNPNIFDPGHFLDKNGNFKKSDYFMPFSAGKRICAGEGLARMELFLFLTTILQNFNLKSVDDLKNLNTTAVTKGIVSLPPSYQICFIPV
Method in brief: (§1)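 Recombinant P450 (CYP2C8 50, CYP3A4 30, CYP3A5 100; units not given) incubated 10 min at 37°C with repaglinide (8 concentrations, 0.5–150 μM) in 0.1 M phosphate pH 7.4, 10 mM MgCl2, NADPH-regenerating system (1 mM NADP+, isocitrate/isocitrate dehydrogenase). Quenched with ice-cold methanol plus indomethacin internal standard. M1, M2, M4 quantified by LC-MS/MS against authentic standards. Michaelis-Menten fit; mean ± SD, n=3.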

[6] = molecular target: Cytochrome P450 3A5 (Homo sapiens, UniProt P20815); assay: Drug metabolism assessed as human recombinant CYP3A5-mediated metabolite formation at 0.5 to 150 uM by LC-MS/MS method; type: ADME; conditions: recombinant enzyme; method in brief: as §1
[7] = Unbound intrinsic clearance in human hepatic S9 fraction assessed as 10 uM disulfiram-mediated inhibition of 2-despiperidyl-2-(5-carboxypentylamine) repaglinide formation at 0.5 to 150 uM by LC-MS/MS method; type: tissue-based, Liver; conditions: s9, 150 µM
[8] = molecular target: Cytochrome P450 3A4 (Homo sapiens, UniProt P08684); assay: Drug metabolism assessed as human recombinant CYP3A4-mediated metabolite formation at 0.5 to 150 uM by LC-MS/MS method; type: ADME; conditions: recombinant enzyme; method in brief: as §1
[9] = Unbound intrinsic clearance in human hepatic S9 fraction assessed as IC50 for disulfiram-mediated inhibition of 2-despiperidyl-2-(5-carboxypentylamine) repaglinide formation at 10, 25 and 50 uM by LC-MS/MS method
[10] = Ratio of human recombinant CYP3A4-mediated unbound intrinsic clearance to human recombinant CYP3A5-mediated unbound intrinsic clearance; type: ADME; conditions: recombinant enzyme
[11] = Ratio of human recombinant CYP3A4-mediated unbound intrinsic clearance to human recombinant CYP2C8-mediated unbound intrinsic clearance; type: ADME; conditions: recombinant enzyme
[12] = species: Homo sapiens; assay: Unbound intrinsic clearance in human hepatic S9 fraction assessed as gemfibrozil glucuronide-mediated inhibition of 2-despiperidyl-2-amino repaglinide intrinsic clearance at 0.5 to 150 uM by LC-MS/MS method
[13] = substrate: CCOc1cc(CC(=O)N[C@@H](CC(C)C)c2ccccc2N2CCCCC2)ccc1C(=O)O; assay: Activity of human recombinant CYP2C8 expressed in insect cells assessed as enzyme-mediated 3'-hydroxy repaglinide formation per picomole of protein at 0.5 to 150 uM by LC-MS/MS method; type: ADME; method in brief: as §1
[14] = substrate: CCOc1cc(CC(=O)N[C@@H](CC(C)C)c2ccccc2N2CCCCC2)ccc1C(=O)O; assay: Activity of human recombinant CYP2C8 expressed in insect cells assessed as enzyme-mediated 3'-hydroxy repaglinide formation by LC-MS/MS method; type: ADME; method in brief: as §1
[15] = substrate: CCOc1cc(CC(=O)N[C@@H](CC(C)C)c2ccccc2N2CCCCC2)ccc1C(=O)O; assay: Activity of human recombinant CYP2C8 expressed in insect cells assessed as enzyme-mediated 2-despiperidyl-2-amino repaglinide formation per picomole of protein at 0.5 to 150 uM by LC-MS/MS method; type: ADME; method in brief: as §1
[16] = substrate: CCOc1cc(CC(=O)N[C@@H](CC(C)C)c2ccccc2N2CCCCC2)ccc1C(=O)O; assay: Activity of human recombinant CYP2C8 expressed in insect cells assessed as enzyme-mediated 2-despiperidyl-2-amino repaglinide formation by LC-MS/MS method; type: ADME; method in brief: as §1
[17] = substrate: CCOc1cc(CC(=O)N[C@@H](CC(C)C)c2ccccc2N2CCCCC2)ccc1C(=O)O; assay: Activity of human recombinant CYP3A5 expressed in insect cells assessed as enzyme-mediated 3'-hydroxy repaglinide formation per picomole of protein at 0.5 to 150 uM by LC-MS/MS method; type: ADME; method in brief: as §1
[18] = substrate: CCOc1cc(CC(=O)N[C@@H](CC(C)C)c2ccccc2N2CCCCC2)ccc1C(=O)O; assay: Activity of human recombinant CYP3A5 expressed in insect cells assessed as enzyme-mediated 2-despiperidyl-2-amino repaglinide formation per picomole of protein at 0.5 to 150 uM by LC-MS/MS method; type: ADME; method in brief: as §1
[19] = substrate: CCOc1cc(CC(=O)N[C@@H](CC(C)C)c2ccccc2N2CCCCC2)ccc1C(=O)O; assay: Activity of human recombinant CYP3A5 expressed in insect cells assessed as enzyme-mediated 2-despiperidyl-2-amino repaglinide formation by LC-MS/MS method; type: ADME; method in brief: as §1

Cytochrome P450 3A4, sequence (P08684 whole entry): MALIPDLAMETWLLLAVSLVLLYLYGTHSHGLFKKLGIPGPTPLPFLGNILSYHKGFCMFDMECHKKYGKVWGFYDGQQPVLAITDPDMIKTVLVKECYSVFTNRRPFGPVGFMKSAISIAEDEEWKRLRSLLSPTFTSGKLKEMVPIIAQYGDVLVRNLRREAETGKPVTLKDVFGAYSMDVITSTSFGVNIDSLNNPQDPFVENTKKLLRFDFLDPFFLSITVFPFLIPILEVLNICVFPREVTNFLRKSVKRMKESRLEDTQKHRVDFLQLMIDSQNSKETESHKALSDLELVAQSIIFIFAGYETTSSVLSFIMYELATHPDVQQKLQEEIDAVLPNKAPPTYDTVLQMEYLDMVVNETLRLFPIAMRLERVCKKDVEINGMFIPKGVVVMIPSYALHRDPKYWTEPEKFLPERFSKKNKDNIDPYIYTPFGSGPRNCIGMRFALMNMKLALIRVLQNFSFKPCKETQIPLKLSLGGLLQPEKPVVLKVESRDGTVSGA

Retention_time [1]: 2.9 min | Ratio [2]: 360 | Ratio [3]: 35 | inhibition (INH) [4]: < 30%
Molecule: CCOc1cc(CC(=O)N[C@@H](CC(C)C)c2ccccc2N2CCCC(O)C2)ccc1C(=O)O (stereo partly drawn)

Retention_time [1]: 2.8 min | Drug metabolism [5]: < 1 nM | Drug metabolism [6]: < 1 nM | inhibition (INH) [7]: 89% | Drug metabolism [8]: < 1 nM | IC50 [9]: 1200 nM
Molecule: CCOc1cc(CC(=O)N[C@@H](CC(C)C)c2ccccc2NCCCCC(=O)O)ccc1C(=O)O

Retention_time [1]: 3.4 min
Molecule: CCOc1cc(CC(=O)N[C@@H](CC(C)C)c2ccccc2N2CCCCC2)ccc1C(=O)O[C@@H]1O[C@H](C(=O)O)[C@@H](O)[C@H](O)[C@H]1O

Retention_time [1]: 2.7 min | Ratio [10]: 85 | Ratio [11]: 32 | inhibition (INH) [12]: < 30%
Molecule: CCOc1cc(CC(=O)N[C@@H](CC(C)C)c2ccccc2N)ccc1C(=O)O

Retention_time [1]: 3 min
Molecule: COc1ccc2c(c1)c(CC(=O)O)c(C)n2C(=O)c1ccc(Cl)cc1 [INDOMETHACIN]

B1: Cytochrome P450 2C8 (Homo sapiens) (protein)
chain: T1 sequence (P10632 whole entry)
kcat [13]: 0.00583 s⁻¹ | Km [14]: 5.7 µM | kcat [15]: 0.00133 s⁻¹ | Km [16]: 25 µM

B2: Cytochrome P450 3A5 (Homo sapiens) (protein)
chain: MDLIPNLAVETWLLLAVSLVLLYLYGTRTHGLFKRLGIPGPTPLPLLGNVLSYRQGLWKFDTECYKKYGKMWGTYEGQLPVLAITDPDVIRTVLVKECYSVFTNRRSLGPVGFMKSAISLAEDEEWKRIRSLLSPTFTSGKLKEMFPIIAQYGDVLVRNLRREAEKGKPVTLKDIFGAYSMDVITGTSFGVNIDSLNNPQDPFVESTKKFLKFGFLDPLFLSIILFPFLTPVFEALNVSLFPKDTINFLSKSVNRMKKSRLNDKQKHRLDFLQLMIDSQNSKETESHKALSDLELAAQSIIFIFAGYETTSSVLSFTLYELATHPDVQQKLQKEIDAVLPNKAPPTYDAVVQMEYLDMVVNETLRLFPVAIRLERTCKKDVEINGVFIPKGSMVVIPTYALHHDPKYWTEPEEFRPERFSKKKDSIDPYIYTPFGTGPRNCIGMRFALMNMKLALIRVLQNFSFKPCKETQIPLKLDTQGLLQPEKPIVLKVDSRDGTLSGE
kcat [17]: 0.000833 s⁻¹ | kcat [18]: 0.00133 s⁻¹ | Km [19]: 66 µM
